“And” between values parts separate entries of the source, which are not always exact repeats. Equal entries are not always repeated.

We go through 13 compounds from ChEMBL document CHEMBL1124688, “9,11-Epoxy-9-homo-14-thiaprost-5-enoic acid derivatives: potent thromboxane A2 antagonists” (J Med Chem, 1989).

Test [1] is filed under the species Homo sapiens. Nature of the test: (§1) Percentage stimulation on the synthesis of PGE-2 was at a dose of 1000 uM. The format is functional. The essentials:
(§2)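 Arachidonic acid metabolism was measured in a lysed platelet preparation. Thromboxane synthesis (as TxB2) and PGE2 production were determined at each listed test concentration.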

For test [2], the system named is thromboxane-A synthase (Homo sapiens). The test can be described thus: Percent inhibition on the synthesis of thromboxane B2 at a dose of 10 uM.
For test [3], the species on record is Homo sapiens. The test can be described thus: (§3) Percentage stimulation on the synthesis of PGE-2 at a dose of 10 uM. The format is functional. The essentials: as §2
The species entered for test [4] is Homo sapiens. Nature of the test: (§4) Percentage stimulation on the synthesis of PGE-2 was at a dose of 100 uM. The class given is functional. The essentials: as §2
Test [5] deals with thromboxane-A synthase (Homo sapiens). The test can be described thus: Percent inhibition on the synthesis of thromboxane B2 at a dose of 100 uM.
Test [6] has the same test system. The test can be described thus: Percent inhibition on the synthesis of thromboxane B2 at a dose of 1000 uM.
Test [7] is filed under the species Cavia porcellus. Nature of the test: In vitro evaluation for antagonist activity against the contraction-induced by histamine (1 ug/mL). The format is functional. To be noted: read-out: I50. The essentials: (§5)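 Guinea pig trachea spirals were contracted by either 9,11-azo-PGH2 (a stable PGH2/TxA2 mimetic) or histamine, and compounds were tested for blockade of these contractions.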

The species entered for test [8] is Rattus norvegicus. Nature of the test: maximal contraction of rat stomach strip by 3 x 10e -7M serotonin. The format is functional.
The subject of test [9] is Cavia porcellus. The test can be described thus: Inhibition of arachidonic acid-induced response in guinea pigs by 1 mg/kg of intravenously administered compound. The format is functional. Set-up: scale not given: the % may be the effect or the level left. To be noted: route intravenous. A digest of the protocol: (§6)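 Anesthetized guinea pigs were challenged with arachidonic acid, and lung mechanics (lung resistance, dynamic compliance) and mean arterial blood pressure were recorded. Compounds were given as a 1.0 mg/kg rapid iv infusion, with n = 5 versus vehicle. Inhibition above 100% denotes reversal of the blood-pressure response.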

For test [10], the species on record is Homo sapiens. The test can be described thus: In vitro evaluation for arachidonic acid induced platelet aggregation of human platelet-rich plasma. The format is functional. To be noted: read-out: I50. The essentials:
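Human platelet-rich plasma was aggregated with arachidonic acid (800 μM). An ADP (20 μM)-induced aggregation run served as a counter-screen.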

Test [11] is filed under the species Homo sapiens. Nature of the test: Percentage stimulation on the synthesis of PGE-2 at a dose of 333 uM. The class given is functional. A digest of the protocol:
as §2

The species named for test [12] is Homo sapiens. The test can be described thus: Percentage stimulation on the synthesis of PGE-2 at a dose of 1000 uM. The class given is functional. A digest of the protocol: as §2
The species entered for test [13] is Homo sapiens. The test can be described thus: Percent inhibition on the synthesis of thromboxane B2 at a dose of 333 uM. The format is functional. A digest of the protocol:
as §2

The species named for test [14] is Homo sapiens. The test is described as §3. The format is functional. A digest of the protocol: as §2
This is another data set of the same source.

Test [15] is filed under the species Cavia porcellus. The test can be described thus: Duration of action of compound for inhibition of arachidonic acid-induced response in guinea pigs. The class given is functional.
For test [16], the species on record is Homo sapiens. The test can be described thus: Percentage stimulation on the synthesis of PGE-2 at a dose of 33 uM. The format is functional. The essentials: as §2
The species entered for test [17] is Homo sapiens. The test can be described thus: Percentage stimulation on the synthesis of PGE-2 at a dose of 100 uM. The format is functional. A digest of the protocol:
as §2

For test [18], the species on record is Cavia porcellus. Nature of the test: In vitro evaluation for antagonist activity against the contraction-induced by 9,11-azo-PGH2 (0.1 ug/mL). The class given is functional. Particulars: read-out: I50. The essentials:
as §5

The species entered for test [19] is Homo sapiens. Nature of the test: (§7) Percent inhibition on the synthesis of thromboxane B2 at a dose of 1000 uM. The format is functional. The essentials:
as §2

The species named for test [20] is Homo sapiens. The test can be described thus: (§8) Percent inhibition on the synthesis of thromboxane B2 at a dose of 100 uM. The class given is functional. The essentials:
as §2

For test [21], the target named is T1, Thromboxane A2 receptor (Homo sapiens, UniProt P21731).
T1 sequence (P21731 whole entry): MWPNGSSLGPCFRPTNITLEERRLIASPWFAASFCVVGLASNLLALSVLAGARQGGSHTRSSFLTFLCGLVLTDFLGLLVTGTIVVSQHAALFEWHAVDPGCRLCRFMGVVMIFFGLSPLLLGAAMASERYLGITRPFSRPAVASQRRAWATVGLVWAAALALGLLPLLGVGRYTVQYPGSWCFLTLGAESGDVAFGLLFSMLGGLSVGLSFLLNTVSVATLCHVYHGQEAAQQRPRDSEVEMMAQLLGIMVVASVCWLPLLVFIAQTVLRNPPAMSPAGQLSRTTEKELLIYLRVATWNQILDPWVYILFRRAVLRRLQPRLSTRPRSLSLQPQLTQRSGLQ
Nature of the test: Inhibition of specific binding of HSQ(5,6-di-3H-SQ 29,548) in washed platelets. On the set-up: species or system Cavia porcellus.

Test [22] has as its system Cavia porcellus. Nature of the test: Change in mean arterial blood pressure(MABP) in guinea pigs by 1 mg/kg of intravenously administered compound. The class given is functional, Artery. To be noted: route intravenous, 1 mg/kg. The essentials: as §6
Test [23] is filed under the species Rattus norvegicus. Nature of the test: Concentration required to elicit 50% of the maximal contraction of rat stomach strip. The class given is functional. A digest of the protocol:
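Rat stomach strip contraction was measured as the concentration giving 50% of the maximal contraction produced by 3×10^-7 M serotonin.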

For test [24], the species on record is Homo sapiens. The test can be described thus: Percent inhibition on the synthesis of thromboxane B2 at a dose of 10 uM. The class given is functional. The essentials: as §2
For test [25], the species on record is Homo sapiens. Described as §7. The class given is functional. A digest of the protocol: as §2
This is another data set of the same source.

The species entered for test [26] is Homo sapiens. Described as §8. The class given is functional. The essentials: as §2
This is another data set of the same source.

The species entered for test [27] is Cavia porcellus. The test can be described thus: Duration of action of compound for Inhibition of arachidonic acid-induced response in guinea pigs. The format is functional.
In test [28] the test system is Cavia porcellus. The test can be described thus: Change in mean arterial blood pressure in guinea pigs by 1 mg/kg of intravenously administered compound. To be noted: route intravenous. The class given is functional, Artery. A digest of the protocol: as §6
Test [29] concerns the target Thromboxane A2 receptor (Homo sapiens) (UniProt P21731). Nature of the test: Compound was evaluated for inhibition of specific binding of HSQ (5,6-di-3H-SQ 29,548) in washed platelets.
Test [30] is filed under the species Homo sapiens. The test is described as §4. The class given is functional. A digest of the protocol: as §2
The source holds these as a separate data set.

Test [31] has as its target T1, Thromboxane A2 receptor. Nature of the test: Compound was evaluated for inhibition of specific binding of HSQ (5,6-di-3H-SQ 29,548) in washed platelets. On the set-up: species or system Cavia porcellus.
Test [32] is filed under the species Homo sapiens. Nature of the test: Percentage stimulation on the synthesis of PGE-2 was at a dose of 33 uM. The format is functional. A digest of the protocol:
as §2

Test [33] is filed under the species Homo sapiens. The test can be described thus: Percentage stimulation on the synthesis of PGE-2 was at a dose of 333 uM. The format is functional. A digest of the protocol:
as §2

For test [34], the species on record is Homo sapiens. The test is described as §1. The class given is functional. The essentials: as §2
The source holds these as a separate data set.

In the case of `CCCCCCSC[C@H]1C2CC[C@@H](O2)[C@H]1C/C=C\CCCC(=O)O` (single isomer, unassigned; (+)), the Stimulation in test [1] was -51%; in [3], 27%; in [4], 44%. Moreover, the values for the inhibition in [2], in [5] and in test [6] were 33%, 45% and 75%, respectively.

With `C=CCSCC1C2CCC(O2)C1C/C=C\CCCC(=O)O` (centres undefined), the values for the IC50 in test [7], in test [10] and in test [18] were over 100 µM, 500 nM and 3800 nM, respectively. This compound displayed a Contraction in test [8] of 26%. Further, the Activity in [9] is 273% and 98%. Besides, the Stimulation in test [11] stood at 1650%; in test [12] it was 1820%; in test [14] it was 220%; in [16] it was 380%; in test [17], 860%. For the same compound, the Inhibition in test [13] was determined as 51.8%; in [19] it was 61.5%; in test [20] it was 22.1%. This compound also had a Duration in test [15] of over 60 min. Further, the dissociation constant (Kd) in test [21] stood at 76 nM. Also, the Agonist activity in test [22] was 115% and 165%.

Take `C=CCCSCC1C2CCC(O2)C1C/C=C\CCCC(=O)O` (centres undefined): in test [10], the IC50 worked out at 200 nM. The same compound showed an A50 in test [23] of 32 µM. In test [21], this compound had a Kd of 49 nM.

In the case of `CCCCCCS(=O)(=O)CC1C2CCC(O2)C1C/C=C\CCCC(=O)O` (centres undefined), the A50 in test [23] was 8 µM.

Regarding `O=C(O)CCC/C=C\CC1C2CCC(O2)C1CSCCc1ccccc1` (centres undefined), in test [23], the A50 came out at 23 µM.

Regarding `CSCSCC1C2CCC(O2)C1C/C=C\CCCC(=O)O` (centres undefined), the Contraction in [8] is on record as 28%.

In the case of `CCCCCSCCC1C2CCC(O2)C1C/C=C\CCCC(=O)O` (centres undefined), the Stimulation was -75% in [1], 13% in test [3] and -45% in [4]. Further, the inhibition in test [24] is 33%; in test [25], 90%; in test [26], 80%.

In test [23], `O=C(O)CCCC=CCC1C2CCC(O2)C1CSC/C=C/c1ccccc1` (centres undefined) displayed an A50 of 0.7 µM.

With `CCC/C=C/CSCC1C2CCC(O2)C1CC=CCCCC(=O)O` (centres undefined), the IC50 in test [7] is over 100 µM; in test [18], 400 nM. The compound further gave a Duration in test [27] of under 60 min. Moreover, in [28], the “Activity MABP” value is 76% and 192%. Further, in test [23], the A50 was 26 µM. In test [29], this compound returned an equilibrium dissociation constant (Kd) of 3.1 nM.

Consider `CCSCC1C2CCC(O2)C1C/C=C\CCCC(=O)O` (centres undefined), for which the Contraction in test [8] was 13%.

Regarding `CC/C=C\CCSCC1C2CCC(O2)C1C/C=C\CCCC(=O)O` (centres undefined), the IC50 in test [7] is over 100 µM; in test [10], 200 nM; in [18], 380 nM. Moreover, the Duration in test [27] is recorded as over 60 min. The Stimulation in test [30] stood at 900%; in [32], 420%; in test [14], 210%; in [33], 1340%; in test [34] it was 1920%. Besides, the Activity in test [9] was 245% and 97%. Besides, the A50 in test [23] is 0.2 µM. The affinity in [31], expressed as Kd, was 0.4 nM. Also, the Inhibition in test [13] was 56.9%; in test [19], 91.2%; in test [20], 24.4%.

Compound `CC/C=C/CCSCC1C2CCC(O2)C1CC=CCCCC(=O)O` (centres undefined) returned an A50 in [23] of 0.04 µM.

`CSCC1C2CCC(O2)C1C/C=C\CCCC(=O)O` (centres undefined): the Contraction in test [8] is recorded as 30%.
